Source: ChEMBL document CHEMBL1146498, “Excisanin H, a novel cytotoxic 14,20-epoxy-ent-kaurene diterpenoid, and three new ent-kaurene diterpenoids from Rabdosia excisa” (J Nat Prod, 2004)
≈ marks a conversion by molar mass, not a printed value.

System: P388
Assay: Cytotoxicity against mouse P388 cells
Format: functional, cell-based
Summary of the method: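 In vitro assay on P388 murine leukemia cells; cytotoxic activity expressed as IC50, reported in μg/mL.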

Row | Compound | IC50
1 | C=C1C(=O)[C@@]23[C@@H](CC[C@@H]1[C@H]2O)[C@@]12C(=O)O[C@@H]3C[C@@H]1C(C)(C)CC[C@@H]2O | 0.77 µg/mL (≈ 2.22 µM)
2 | C=C1C(=O)[C@@]23[C@H](O)C[C@@H]4[C@@](C)(COC(C)=O)CC[C@H](O)[C@@]4(C)[C@@H]2CC[C@@H]1[C@H]3O | 0.72 µg/mL (≈ 1.83 µM)
3 | C=C1C(=O)[C@@]23[C@H](O)C[C@@H]4[C@@](C)(CO)CC[C@H](O)[C@@]4(C)[C@@H]2CC[C@@H]1[C@H]3O | 0.92 µg/mL (≈ 2.63 µM)
4 | C=C1C(=O)[C@@]23[C@H](O)C[C@@H]4C(C)(C)CC[C@H](O)[C@@]4(C)[C@@H]2C[C@H](O)[C@@H]1[C@H]3O [EXCISANIN A] | 1.11 µg/mL (≈ 3.17 µM)
5 | C=C1C(=O)[C@@]23[C@H](O)C[C@@H]4C(C)(C)CC[C@H](O)[C@@]4(C)[C@@H]2C[C@H](OC(C)=O)[C@@H]1[C@H]3O [EXCISANIN B] | 0.63 µg/mL (≈ 1.61 µM)
6 | C=C1C(=O)[C@]23[C@H](O)C[C@@H]4C(C)(C)CC[C@H](O)[C@]45CO[C@]2(O)[C@H]1CC[C@@H]53 [EXCISANIN H] | 0.96 µg/mL (≈ 2.76 µM)
7 | C=C1C(=O)[C@@]23[C@H](O)C[C@@H]4C(C)(C)CCC[C@@]4(CO)[C@@H]2C[C@H](O)[C@@H]1[C@H]3O [EXCISANIN I] | 0.87 µg/mL (≈ 2.48 µM)
8 | C=C1C(=O)[C@@]23[C@H](O)C[C@@H]4[C@@](C)(CO)CCC[C@@]4(CO)[C@@H]2CC[C@@H]1[C@H]3O [EXCISANIN J] | 0.92 µg/mL (≈ 2.63 µM)
9 | C=C1C(=O)[C@@]23[C@H](O)C[C@@H]4C(C)(C)CC[C@H](O)[C@@]4(COC(C)=O)[C@@H]2CC[C@@H]1[C@H]3O [HENRYIN] | 0.58 µg/mL (≈ 1.48 µM)
10 | C=C1C(=O)[C@@]23[C@H](O)C[C@@H]4C(C)(C)CC[C@H](O)[C@@]4(CO)[C@@H]2CC[C@@H]1[C@H]3O [KAMEBAKAURIN] | 0.82 µg/mL (≈ 2.34 µM)
11 | C=C1C(=O)[C@@]23[C@H](O)C[C@@H]4C(C)(C)CC[C@H](O)[C@@]4(C)[C@@H]2CC[C@@H]1[C@H]3O [KAMEBANIN] | 0.69 µg/mL (≈ 2.06 µM)
12 | C=C1C(=O)[C@]23[C@H](O)[C@H]1CC[C@H]2[C@@]12CO[C@@]3(O)C[C@@H]1C(C)(C)CC[C@@H]2O [MEGATHYRIN A] | 0.77 µg/mL (≈ 2.21 µM)
13 | C=C1C(=O)[C@@]23[C@H](O)C[C@@H]4[C@@](C)(CO)CCC[C@@]4(C)[C@@H]2C[C@H](O)[C@@H]1[C@H]3O [RABDOKUNMIN C] | 1.06 µg/mL (≈ 3.02 µM)
14 | C=C1C(=O)[C@@]23[C@H](O)C[C@@H]4C(C)(C)CC[C@H](O)[C@@]4(CO)[C@@H]2C[C@H](O)[C@@H]1[C@H]3O [RABDOSERRIN B] | 1.01 µg/mL (≈ 2.76 µM)
